Source: PubChem BioAssay (several laboratories)
SR-BI HDL uptake: blocks mouse SR-BI lipid uptake from DiI-HDL; Q61009; ldlA[mSR-BI] CHO cells, DiI-HDL uptake fluorescence, 3 h; inhibition, % at 12.5 µM; 320,000 compounds, 0.96% hits; AID 488896;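 active = mean replicate inhibition of at least 70% and a set share of replicates each scoring 70 or more; inconclusive = meets just one of the two criteria; inactive = fails both criteria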;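 also: 0% = median of neutral control wells and 100% = median of positive control wells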
PKA-R1A act: activates the PKA-R1A holoenzyme complex. PKA-R1A dissociation, Cy5-IP20 fluorescence polarization; scaled: DMSO 0%, 113 µM cGMP 100%. activation, % at 11.4 µM. 340,000 compounds, 0.083% hits;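 active = percent activation above the mean of all tested compounds plus 3 SD, cut at about 19% in these data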;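 also: higher means more PKAc released from R1A so a rise in polarization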
PKA-R2B act: activators of human PKA-R2B complex | PKA-R2B holoenzyme dissociation, Cy5-IP20 fluorescence polarization; R2B truncated from residue 108, S112A mutant; 0% DMSO only, 100% 113 µM cGMP | activation, % at 11.4 µM | AID 504700 | 340,000 compounds, 0.079% hits;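 active = activation above a cutoff set at the mean over all compounds plus 3 SD, cut at about 18% in these data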;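 also: higher means more holoenzyme dissociation and a rise in polarization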
dFosB activator: mouse delta FosB homodimer activation; P13346; activation, % at 25 µM; purified delta FosB, TAMRA-CDK5 oligo fluorescence polarization; percent of positive-control signal above neutral wells; AID 493131; 340,000 compounds, 0.99% hits;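 active = mean activation above about 17%, with every replicate also reaching it, limit read from the data, passing the limit was not always enough; inconclusive = only one of the two conditions met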
SR-BI uptake up: SR-BI HDL lipid transfer activation; CHO ldlA[mSR-BI] cells, DiI-HDL uptake fluorescence, 3 h; 100 = double the neutral-control signal; activation, % at 12.5 µM; 320,000 compounds, 0.096% hits;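 active = mean replicate activation of at least 60% and every replicate at or above 60%; inconclusive = mean or all-replicate condition met, but not both; inactive = mean below 60% and not all replicates reaching 60%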;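 also: 0% = median plate neutral-control signal and 100% = twice that signal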
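Test system: SR-BI-overexpressing, LDLR-lacking CHO cells. Measured by: DiI fluorescence, bottom read. Medium: Ham's F12 with 0.5% BSA, HEPES 25 mM, pH 7.4. Timing: 3 h uptake period with compound, 37 °C.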
CDK5 inh: CDK5/p35 (human) kinase inhibition | Q00535+Q15078 | Recombinant CDK5/p35, ADP-Glo luminescence, 60 min | inhibition, % at 10 µM | 330,000 compounds, 0.01% hits;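 active = highest replicate inhibition of at least 50% and at least 75% of replicates reaching 50%; inconclusive = only one of the two criteria met; inactive = both criteria failed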;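 also: plate controls were DMSO neutral control for no effect and GW8510 at 10 µM for full effect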
Target sequence (Q00535 whole entry, looked up): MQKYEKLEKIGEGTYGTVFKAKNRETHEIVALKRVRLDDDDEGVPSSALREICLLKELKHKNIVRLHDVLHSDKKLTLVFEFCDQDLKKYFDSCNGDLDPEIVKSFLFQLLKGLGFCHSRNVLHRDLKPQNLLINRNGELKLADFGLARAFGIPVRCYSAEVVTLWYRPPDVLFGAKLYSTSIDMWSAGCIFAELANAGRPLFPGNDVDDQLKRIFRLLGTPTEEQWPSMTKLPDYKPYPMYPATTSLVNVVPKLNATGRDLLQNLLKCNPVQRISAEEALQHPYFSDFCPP
Target sequence (Q15078 whole entry, looked up): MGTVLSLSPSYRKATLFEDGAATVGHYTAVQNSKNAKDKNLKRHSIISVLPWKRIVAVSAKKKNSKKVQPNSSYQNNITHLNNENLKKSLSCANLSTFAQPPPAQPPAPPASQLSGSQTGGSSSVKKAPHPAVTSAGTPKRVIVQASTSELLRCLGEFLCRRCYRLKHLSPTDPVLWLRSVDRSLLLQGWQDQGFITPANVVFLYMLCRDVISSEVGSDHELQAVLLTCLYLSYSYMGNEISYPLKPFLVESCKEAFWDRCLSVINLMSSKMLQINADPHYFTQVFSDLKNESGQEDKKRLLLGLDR
* hit, by the source's call; i = inactive; ? = inconclusive; · = not tested or not shown. Compounds with a hit are over-represented: about 2.1% of the library has one in this group of screens.

SMILES	SR-BI HDL uptake	PKA-R1A act	PKA-R2B act	dFosB activator	SR-BI uptake up	CDK5 inh
O=C(/C=C/Nc1ccc(S(=O)(=O)Nc2ncccn2)cc1)c1ccc(Cl)c(Cl)c1	4.3	1.9	-10.5	-27.3	-4.3	-2.3
COc1cc2c(cc1OC)C(CNC(=O)C=Cc1cc(OC)c(OC)c(OC)c1)C2 (stereo not drawn)	·	-3.2	3.4	·	·	·
Cc1ccc(C(=O)NNC(=S)NC(=O)c2ccccc2)cc1	3.6	3.0	-5.2	-4.6	-3.6	3.9
Cc1ccc(CNS(=O)(=O)c2c(C(=O)N3CCCCC3)c(C)n(C)c2C)o1	-11.3	-6.2	6.2	2.2	11.3	0.1
COc1ccc(OC)c(-c2csc(NC(=O)C3CSC4(C)CCC(=O)N34)n2)c1 (stereo not drawn)	82.3*	-4.9	-14.0	-5.9	-82.3	0.6
COc1ccc(OC)c(S(=O)(=O)Nc2c(NC3CCCCC3)c3ccccc3oc2=O)c1	15.9	-2.2	1.3	-14.8	-15.9	0.1
Cc1cc(=O)oc2c(C)c(OCC(=O)N3CCN(C(=O)C4COc5ccccc5O4)CC3)ccc12 (stereo not drawn)	84.9*	-6.9	-5.6	-8.7	-84.9	-0.3
Cn1c(N=Nc2ccccc2)nc2ccccc21	-18.4	-4.4	5.8	5.8	18.5	38.4
CCOC(=O)c1[nH]c(C)c(C(=O)OCc2ccccc2F)c1C	34.1	2.1	1.3	-6.3	-34.1	-1.5
CCOc1ccc(C2c3[nH]c4ccccc4c3C[C@H]3C(=O)N(C4CC4)CC(=O)N23)cc1OC (stereo partly drawn)	14.4	2.4	8.7	-11.5	-14.4	-0.4
COc1ccccc1CCN1CCCC(CN(C)C(=O)c2ccoc2)C1 (stereo not drawn)	-5.0	-5.0	-4.0	-4.9	5.0	1.4
O=C(Cn1cnc2sc3c(c2c1=O)CCCC3)NCC(=O)Nc1ccccc1F	1.8	-14.3	-7.5	10.1	-1.8	1.8
COc1ccccc1-n1cnc2cc(NCc3ccccc3O)ccc21	10.2	-6.9	-11.8	-6.6	-10.2	-0.4
O=C(NNC(=S)NC(=O)c1ccccc1[N+](=O)[O-])c1ccccc1O	84.3*	·	·	3.2	-84.3	0.3
COc1cc(Cl)c(C)cc1NC(=O)CNC(=O)Cn1cnc2ccccc2c1=O	85.0*	5.1	1.8	13.5	-85.0	2.2
COc1ccc(/C=C/C(=O)Oc2cccc(/C=N/NC(=O)c3cccc(F)c3)c2)cc1	73.5*	-3.3	-8.1	2.9	-73.5	-2.4
CN(C)CCN(C(=O)c1ccc2ccccc2c1)c1nc2ccc(F)cc2s1	17.4	-11.8	-3.0	26.3*	-17.4	0.3
COc1ccc(-c2csc(NC(=O)CCCc3nc4ccccc4c(=O)[nH]3)n2)cc1OC	23.2	6.6	6.3	-3.7	-23.2	0.4
COc1ccccc1CCC(=O)Nc1ccc2c(c1)CN(Cc1ccc(CO)o1)CC2	76.9*	-3.9	14.4	-7.4	-76.9	-2.0
O=C(CCN1C(=O)/C(=C/c2ccc(F)cc2)SC1=S)NC1CCS(=O)(=O)C1 (stereo not drawn)	0.5	-6.5	-13.2	-1.9	-0.5	·
COc1ccccc1C(=O)COC(=O)CCNS(=O)(=O)c1ccc(C)c(C)c1	-0.3	-6.2	-5.9	-12.3	0.3	-0.9
CCC1(c2ccccc2)SC(N)=NC1=O (stereo not drawn)	-7.1	-7.2	1.9	-2.5	7.1	0.1
Cc1ccc(Cl)c2c1NC(=O)C2=O	-8.2	4.5	-18.9	0.0	8.2	-0.7
COC(=O)c1cc(NC(=O)c2cc(-c3ccccc3Cl)oc2C(F)(F)F)ccc1N1CCOCC1	84.2*	1.3	-11.1	-20.0	-84.2	1.1
CC(=O)c1c(C)[nH]c(C(=O)OCC(=O)Nc2cc(C(F)(F)F)ccc2N2CCOCC2)c1C	72.2*	-3.8	-6.0	4.6	-72.2	1.1
SMILES	SR-BI HDL uptake	PKA-R1A act	PKA-R2B act	dFosB activator	SR-BI uptake up	CDK5 inh
Cc1ccc(N2CCC3CC2c2cc(-c4ccc(C(F)(F)F)cc4)ccc23)cc1 (stereo not drawn)	·	-10.1	-15.2	·	·	·
CCOC(=O)C1=C(C2=CCCCC2)c2ccc(OC)cc2N(S(=O)(=O)C(F)(F)F)C1C(=O)OCC (stereo not drawn)	-10.0	-1.0	7.2	-19.4	10.0	0.5
COc1ccc2cc1Oc1ccc(cc1)C[C@H]1c3c(cc4c(c3Oc3cc5c(cc3OC)CCN(C)[C@@H]5C2)OCO4)CCN1C	-25.7	-14.4	10.5	7.8	25.7	0.7
O=C(Nc1cccc(-n2cnnn2)c1)c1ccco1	-7.7	1.6	2.9	-15.1	7.7	-1.6
CC1CCc2c(sc3ncnc(NCCCOC(C)C)c23)C1 (stereo not drawn)	75.4*	-4.9	4.9	-7.6	-75.4	2.6
Cn1cccc1C(=O)Nc1ccc(Cl)c(S(=O)(=O)N2CCCCC2)c1	-1.1	-4.0	-3.6	-14.5	1.1	0.7
COc1ccc(Cn2c(SCc3cc(C)ccc3C)nc3cc(OC)c(OC)cc3c2=N)cc1	-1.8	-10.5	-10.8	40.4*	1.8	-1.1
Cn1nc(CC(=O)N2CCN(c3ccccc3)CC2)c2ccccc2c1=O	-6.2	1.1	6.4	-8.0	6.2	-1.8
COc1ccc(-c2oc3ccc(-c4ccc(OC)nc4)cc3c2C#CC2(O)CCCCC2)cc1	84.9*	-9.1	-19.1	-7.6	-84.9	-3.8
CC(=O)c1cccc(NC(=O)Nc2csc3c2CCCC3)c1	75.2*	-7.1	-1.6	-8.7	-75.2	-0.2
O=C(NC(NC(=S)Nc1cc(Cl)ccc1Cl)C(Cl)(Cl)Cl)c1ccco1 (stereo not drawn)	21.7	1.0	1.5	-0.1	-21.7	1.6
Cc1nc(N2CCC(C)CC2)c2c(C)c(C(=O)Nc3ccc(C)c(F)c3)sc2n1	86.7*	4.3	3.4	-8.5	-86.7	-0.9
N=C1/C(=C/c2cccn2CCOc2ccccc2)C(=O)N=C2SC=C(c3ccccc3)N12	74.9*	-11.0	3.1	-3.7	-74.9	0.4
CCN(CC)c1ccc(/C=N/NC(=O)c2nnn(-c3nonc3N)c2C(C)C)c(O)c1	132.6*	-11.9	-16.1	-7.7	-132.6	0.3
CNc1nc(-c2c(C)n(C)c3ccc(OC)cc23)cs1	7.8	8.1	-0.9	-14.8	-7.8	0.6
N#CCCN(C(=S)NC(=O)C1CCCCC1)c1ccccc1F	-14.7	-4.3	8.8	2.7	14.7	-1.3
COc1cc2sc3ccc(-c4ccc(CN5CCOCC5)cc4)cc3c(=O)c2cc1OC	71.4*	-0.9	-0.6	-3.0	-71.4	-3.1
Cc1ccc(C(=O)NC(=S)NNC(=O)c2ccccc2O)cc1	112.1*	-0.5	-13.4	-6.0	-112.1	-1.1
COc1ccc(NC(=O)c2[nH]c(C)c(C(C)=O)c2C)cc1Cl	74.8*	4.9	0.6	-21.1	-74.8	1.6
